From PubChem
Pf gametocyte = late stage P. falciparum gametocyte viability inhibitors, primary screen, ATP luminescence, HTS; inhibition, % at 10.9 µM; 150,000 tested, 0.065% active; AID 743093, 2013; P. falciparum stage V gametocytes, 24 h;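 active means inhibition above the mean plus 3 SD of compounds within the control limits, set per campaign, cut at about 38% in these data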
ROMK primary = ROMK potassium channel modulators, primary screen, cell-based, thallium flux, MLSMR library | ATP-sensitive inward rectifier potassium channel 1 (Homo sapiens), P48048 | Tet-inducible ROMK, thallium flux fluorescence; actives lie on both sides | B-score at 10 µM | 130,000 tested, 2% active | AID 1918, 2009;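 active means signal ratio slope over the read window, or its plate-corrected B-score, at least 3 SD from the plate mean, either direction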;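 further: B-score of the F/F0 ratio slope over 7 to 12 s after thallium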
Target sequence (P48048 whole entry, looked up): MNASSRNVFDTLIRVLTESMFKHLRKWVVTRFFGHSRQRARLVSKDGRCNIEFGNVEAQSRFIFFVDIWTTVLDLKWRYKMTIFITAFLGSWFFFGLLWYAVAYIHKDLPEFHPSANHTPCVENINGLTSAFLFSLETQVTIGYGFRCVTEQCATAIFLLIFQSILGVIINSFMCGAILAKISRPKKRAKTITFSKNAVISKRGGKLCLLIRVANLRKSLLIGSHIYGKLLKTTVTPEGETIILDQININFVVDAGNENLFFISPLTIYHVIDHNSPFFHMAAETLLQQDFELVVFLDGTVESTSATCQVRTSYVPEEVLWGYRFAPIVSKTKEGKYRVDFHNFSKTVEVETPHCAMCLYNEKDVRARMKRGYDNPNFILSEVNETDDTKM
Biofilm kill mix = clotrimazole potentiators killing C. albicans biofilm, primary screen, 4-compound mixtures; C. albicans biofilm persisters + clotrimazole, fluorescence viability; primary screen in compound mixtures of four per well; 120,000 tested, 0.02% active; inhibition, % at 7.6 µM;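 active means inhibition above 30.3% in the primary screen of four-compound pools, then above 30% when the compound was retested; inconclusive means passed the primary limit but could not be retested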;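 further: compounds exposed to preformed 24 h biofilms for 48 h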
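Assay system: C. albicans biofilms / Medium: RPMI/MOPS medium, pH 7.0 / Schedule: biofilm formation 24 h, compound exposure 48 h, 37 °C / Measured by: Alamar Blue fluorescence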
ROMK retest = ROMK channel modulator hit retest, confirmation, cell-based, thallium flux, duplicate, resupplied hits | shares compounds with ROMK primary | fluorescence ratio; stronger effect = lower value | normalized thallium flux (F/F0 slope) at 10 µM | 3,000 tested, 54% active | AID 1917, 2009;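 active means Flux at 10 µM at least 3 SD below or above vehicle control mean in one or both replicates; inconclusive means no clear call, values can overlap the other calls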
A number is an active result; – = inactive; ? = inconclusive; · = no result shown. Many of the other results were omitted from the sample, so hits are more common in it than they were.

SMILES	Pf gametocyte	ROMK primary	Biofilm kill mix	ROMK retest
CCOc1cccc(C2C(C(=O)c3ccc(C)o3)=C(O)C(=O)N2Cc2ccncc2)c1 (centres undefined)	–	·	·	·
Cn1c(=O)c(-c2cccc(Cl)c2)c(O)c2ccccc21	–	·	·	·
O=c1oc2ccccc2nc1/C=C(\O)c1ccc(Br)cc1	·	–	–	·
CCCCn1c(=N)n(CC(O)COc2ccc(C)cc2)c2ccccc21 (centres undefined)	–	-7	·	0.048
COc1ccc(-c2cccc3c2NC(=O)C3=O)cc1OC	–	·	·	·
O=C(CSc1ccccc1)Nc1cc(S(=O)(=O)N2CCOCC2)ccc1N1CCOCC1	–	–	–	·
N#Cc1cc(C(=O)c2ccccc2O)cn(-c2nccs2)c1=O	·	-8.4	–	0.025
CC(C)CNC(=O)N1c2ccccc2Sc2ccccc21	–	·	–	·
CCn1c(/C=C/c2ccccc2F)nc2ccccc2c1=O	–	·	·	·
Cc1cccc(S(=O)(=O)c2c(C)cc(C)nc2Cl)c1	·	–	–	·
COCC(=O)N1CCC(Oc2ccc(C(=O)N[C@H](C(=O)OC)C(C)C)cc2)CC1	–	·	·	·
CC(C)(C)NCC(O)COc1ccccc1C(=O)CCc1ccccc1 (centres undefined)	·	-3.9	·	0.05
Cc1ccccc1Cn1c(=N)n(CC(O)c2ccco2)c2ccccc21 (centres undefined)	–	·	·	·
COc1ccc(C(=O)NCCc2c[nH]c3ccccc23)cc1[N+](=O)[O-]	–	·	·	·
CC(C)(C)c1ccc(C(=O)N/C(=C\c2cccc([N+](=O)[O-])c2)C(=O)Nc2cccc(C(=O)O)c2)cc1	–	·	·	·
CCCC(c1nnnn1C(C)(C)C)N1CCN(Cc2ccccc2OC)CC1 (centres undefined)	–	–	–	·
Cc1ccc(Nc2nnc(C)c3ccccc23)c(C)c1	–	·	·	·
O=C(CNC(=O)c1cccs1)N/N=C/c1c[nH]c2ccccc12	·	–	–	·
C=CCNC(=O)/C(C#N)=C/c1ccc2c(c1)OCCO2	–	–	–	·
Cc1ccc(S(=O)(=O)N2CCN(C(=O)c3ccccc3)CC2)cc1	–	–	·	·
O=C(Nc1ccc[n+](CC(=O)c2cccc3ccccc23)c1)c1ccccc1	–	-2.79	–	0.0558
Cc1ccc(-c2c[n+](CC(=O)Nc3nc(-c4ccccc4)cs3)c3n2CCC3)cc1	–	-4.6	–	0.06
COc1cc(OC)cc(-c2nnc(Nc3nc4c(F)cccc4s3)o2)c1	·	–	·	·
Fc1ccc(COc2ccc(Br)cc2CNCc2ccncc2)cc1	–	-2.7	·	0.063
CC(c1ccco1)N(C(=O)c1ccccc1NS(=O)(=O)c1ccc(Cl)c([N+](=O)[O-])c1)c1ccccn1 (centres undefined)	–	·	–	0.062
SMILES	Pf gametocyte	ROMK primary	Biofilm kill mix	ROMK retest
O=C(CN1CCOCC1)Nc1ccc(Cl)cn1	–	·	·	·
COc1cc(OC)c(S(=O)(=O)Nc2ccccc2N2CCOCC2)cc1NC(C)=O	–	–	–	·
O=C(N/N=C/c1ccc(-c2ccc(Br)cc2)o1)c1ccc2c(c1)OCO2	–	2	–	–
CC(C)c1nc2c(c(=O)n(C)c(=O)n2C)n1C	·	·	–	·
COc1cccc(-c2cc(C(=O)Nc3cc(OC)c(OC)c(OC)c3)no2)c1	–	·	·	·
COc1nnc(-c2ccc(N3CCCCC3)c(NC(=O)COc3ccccc3)c2)c2ccccc12	–	·	·	·
CCc1ccc2c(c1)C(=O)C[C@]1(CCC[C@H](C)C1)O2	–	·	·	·
CCCCOc1ccc(S(=O)(=O)NCc2csc(C)n2)cc1	·	-2.3	·	0.067
COC(=O)C1CC(=O)c2ccsc2C1 (centres undefined)	–	–	–	·
O=C(OCC#CCSc1nnc(-c2ccccc2)o1)c1cccs1	·	–	·	0.058
COc1ccc2sc(-c3ccc(N(C)C)cc3)c(-c3cnc(OC)nc3)c2c1	–	·	·	·
CC(=O)Nc1cccc2c1C(=O)N(c1ccc(OC(C)=O)cc1)C2=O	·	–	–	·
N#C/C(=C\c1c[nH]c2ccccc12)c1nnc2n1CCCCC2	–	·	–	·
C=CCN(c1cccc(C(F)(F)F)c1)S(=O)(=O)c1cccc(C(=O)OCC(=O)NCCC)c1	·	·	–	·
COc1ccc(CC(=O)Nc2ccc(C(=O)Nc3ccccc3C(=O)O)cc2)cc1OC	–	–	–	·
COc1ccc2nc(Nc3ccccc3OC)sc2c1	–	–	–	·
COCC1CCCC1OS(N)(=O)=O (centres undefined)	–	·	·	·
Cc1c(CCOC(=O)CC23CC4CC(CC(C)(C4)C2)C3)sc[n+]1CC(=O)c1ccccc1	–	-4.09	–	0.0474
C/C(O)=C\c1nc2ccccc2oc1=O	–	·	·	–
CCCCCCCn1c(=N)n(CC(O)c2ccco2)c2ccccc21 (centres undefined)	–	-4.3	–	0.061
Cn1nc(C(F)(F)F)c(C#N)c1N1CCN(c2ccccc2)CC1	·	-3.1	·	0.063
N#Cc1cccc(C(c2nnnn2C2CCCC2)N2CCC(Cc3ccccc3)CC2)c1 (centres undefined)	–	–	–	·
O=C(NCc1ccco1)Nc1cccc([N+](=O)[O-])c1	·	·	–	·
Cc1cc(C)cc(OCc2ccc(C(=O)N3N=C(C(F)F)CC3(O)C(F)F)o2)c1 (centres undefined)	·	3	·	–
OCCC1CN(Cc2ccccc2-c2ccco2)CCN1C1CCCC1 (centres undefined)	–	-4	–	0.051
SMILES	Pf gametocyte	ROMK primary	Biofilm kill mix	ROMK retest
COc1ccc(S(=O)(=O)N2CCOCC2)cc1C(C)C	–	·	·	·
CN(C)S(=O)(=O)c1cc(NC(=O)CNCCN2CCOCC2)ccc1Cl	–	·	–	·
Cn1c(CCNC(=O)c2ccc(Cl)c(Cl)c2)nnc1SCc1ccc(Cl)c(Cl)c1	·	·	·	–
COc1cc(C)c(NC(=S)Nc2ccc(Cl)c(Cl)c2)cc1OC	–	·	–	·
CCC(C)c1cc(S(=O)(=O)N2CCOCC2)ccc1OC (centres undefined)	·	-3.7	·	?
CC(C)(C)NCC(O)COc1ccccc1C(C)(C)C (centres undefined)	–	-3.8	–	–
COc1cc(OC)cc(-c2c(-c3ccsc3)c3cc(Br)ccc3n2C)c1	–	·	·	·
Cc1ccc(/C=N/NC(=O)CNC(=O)c2cccs2)o1	–	–	–	·
O=C(NC(Nc1ncc(S(=O)(=O)c2ccc([N+](=O)[O-])cc2)s1)(C(F)(F)F)C(F)(F)F)c1ccc(Cl)cc1	·	-3	·	–
Cc1cc(C(=O)N2CCN(c3ccccn3)CC2)no1	–	·	·	·
COc1ccc(N/C(N)=N/c2nc(C)cc(=O)[nH]2)cc1	–	·	·	·
c1ccc(NC2=NCCN2CCC2CCCC2)cc1	–	·	·	·
O=C(c1ccc2c(c1)N(Cc1ccccc1)C(=O)c1ccccc1S2)N1CCCC1	·	·	·	0.0605
CCNS(=O)(=O)c1ccc(OC)c(C(=O)NC2CCCCC2)c1	·	–	–	·
Cc1ccc(N/C(N)=N/c2nc(CSc3nnc(C)s3)cc(=O)[nH]2)c(C)c1	–	6.3	–	–
CC(C)(C)OC(=O)NC1CNNC1=O (centres undefined)	–	·	·	·
COC(=O)/C(=C\Nc1ccc(Cl)cc1Cl)NC(=O)c1ccc(OC)cc1	–	·	–	·
